Data published in ChEMBL document CHEMBL5230162 (RSC Med Chem, 2023).
pKd: −log10 of the molar value. In brackets after ≈: the same amount, converted by molar mass. Activity calls are given as the source filed them. No cut-off for these calls is given here.

Legend:
[1] = Solubility of the compound in water incubated for 15 mins under shaking conditions by UV spectrophotometry; format: physicochemical
[2] = Binding affinity to human ASGPR assessed as equilibrium dissociation constant by surface plasmon resonance spectroscopy
[3] = molecular target: T1, 3-hydroxy-3-methylglutaryl-coenzyme A reductase (Homo sapiens) (UniProt P04035); experiment: Inhibition of HMG-CoA reductase (unknown origin) in neutral aqueous media
T1 sequence (whole entry): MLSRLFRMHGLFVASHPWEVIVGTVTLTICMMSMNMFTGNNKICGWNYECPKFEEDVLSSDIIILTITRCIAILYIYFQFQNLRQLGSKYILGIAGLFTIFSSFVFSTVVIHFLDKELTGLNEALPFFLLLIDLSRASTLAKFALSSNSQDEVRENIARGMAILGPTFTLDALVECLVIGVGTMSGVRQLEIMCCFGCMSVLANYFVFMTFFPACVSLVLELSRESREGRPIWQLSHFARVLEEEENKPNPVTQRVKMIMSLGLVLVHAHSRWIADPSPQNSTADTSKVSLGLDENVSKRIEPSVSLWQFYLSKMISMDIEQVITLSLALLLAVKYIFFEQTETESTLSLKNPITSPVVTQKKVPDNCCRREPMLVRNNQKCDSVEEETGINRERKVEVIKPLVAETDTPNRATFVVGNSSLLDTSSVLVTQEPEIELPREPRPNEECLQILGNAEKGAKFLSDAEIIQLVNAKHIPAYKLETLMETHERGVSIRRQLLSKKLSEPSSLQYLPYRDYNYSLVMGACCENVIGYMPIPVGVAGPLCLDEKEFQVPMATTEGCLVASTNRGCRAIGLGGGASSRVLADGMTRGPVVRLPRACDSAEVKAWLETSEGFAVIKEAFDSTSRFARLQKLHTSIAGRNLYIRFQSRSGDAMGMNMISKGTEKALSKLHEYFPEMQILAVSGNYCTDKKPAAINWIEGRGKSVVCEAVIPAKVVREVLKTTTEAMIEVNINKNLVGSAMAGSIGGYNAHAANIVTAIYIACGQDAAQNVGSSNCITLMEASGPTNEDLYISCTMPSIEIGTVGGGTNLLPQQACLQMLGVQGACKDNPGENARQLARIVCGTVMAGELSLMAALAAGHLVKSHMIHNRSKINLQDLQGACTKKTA
Method in brief: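 HMG-CoA reductase kit assay. Compounds were 0.1 mM working solutions made from 0.01 M DMSO stocks diluted in water; 2 μL of each added per well. NADPH consumption followed as absorbance at 340 nm every 20 s for up to 10 min. Activity calculated from the NADPH extinction coefficient. Run in triplicate.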

[4] = Stability of the compound in acetate buffer at pH 5 measured for 24 hrs by HPLC-MS analysis; format: physicochemical; details: pH 5, 24 h
Method in brief: (§1)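 Incubated at 37 °C. Aliquots taken at 0, 0.5, 1, 2, 4, 8 and 24 h and quenched in cold methanol, stored at −20 °C, centrifuged, and the supernatant analysed by HPLC-MS.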

[5] = Solubility of the compound in water incubated for 15 mins under shaking conditions by UV spectrophotometry relative to atorvastatin; format: physicochemical; details: buffer, 0.25 h
Method in brief: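 Excess compound shaken strongly in 1 ml water for 15 min, then filtered or centrifuged. 50 μL of the saturated solution diluted into 1 mL methanol. Absorbance read at 290 nm and concentration taken from standard curves.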

[6] = molecular target: T1, 3-hydroxy-3-methylglutaryl-coenzyme A reductase (Homo sapiens); experiment: Inhibition of HMG-CoA reductase (unknown origin) in presence of cathepsin B
Method in brief: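 Compound (40 μM final) incubated for 24 h at 37 °C with recombinant cathepsin B (30 nM final) in 0.1 M sodium acetate pH 3.6, 100 mM NaCl, 1 mM EDTA, 0.6% DMSO. 5 μL of the mixture then tested in the HMG-CoA reductase kit assay: absorbance at 340 nm every 20 s for up to 10 min, in triplicate. Controls: enzyme-only buffer and compound without protease.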

[7] = Stability of the compound in acetate buffer at pH 5 measured after 24 hrs by HPLC-MS analysis; format: physicochemical; details: pH 5, 24 h; method in brief: as §1
[8] = Stability of the compound in PBS buffer at pH 7.4 measured after 24 hrs by HPLC-MS analysis; format: physicochemical; details: pH 7.4, 24 h; method in brief: as §1

SMILES | solubility at 0.25 h [1] | pKd [2] | inhibition (active/not active) [3] | Stability [4] | fold change (FC) [5] | inhibition [6] | Stability [7] | Stability [8]
CC(=O)N[C@H]1[C@H](OCCNC(=O)C[C@H](O)C[C@H](O)CCn2c(-c3ccc(F)cc3)c(-c3ccccc3)c(C(=O)Nc3ccccc3)c2C(C)C)O[C@H](CO)[C@H](O)[C@@H]1O | 430 µM (≈ 346 µg/mL) | 7.16 |  |  | 4 |  |  | 
CC(=O)N[C@@H]1[C@@H](O)[C@@H](O)[C@@H](CO)O[C@@H]1O |  | 5.35 |  |  |  |  |  | 
CC(=O)N[C@H]1[C@H](OCCn2cc(COC(=O)C[C@H](O)C[C@H](O)CCn3c(-c4ccc(F)cc4)c(-c4ccccc4)c(C(=O)Nc4ccccc4)c3C(C)C)nn2)O[C@H](CO)[C@H](O)[C@@H]1O | 320 µM (≈ 284 µg/mL) | 7.10 |  | Stable |  |  |  | 
CC(=O)N[C@H]1[C@H](OCCn2cc(CNC(=O)C[C@H](O)C[C@H](O)CCn3c(-c4ccc(F)cc4)c(-c4ccccc4)c(C(=O)Nc4ccccc4)c3C(C)C)nn2)O[C@H](CO)[C@H](O)[C@@H]1O | 540 µM (≈ 478 µg/mL) | 6.79 | inactive |  | 5 | Active | Stable | Stable
CC(=O)N[C@H]1[C@H](OCCn2cc(COC(=O)C[C@H]3C[C@@H](CCn4c(-c5ccc(F)cc5)c(-c5ccccc5)c(C(=O)Nc5ccccc5)c4C(C)C)OC(C)(C)O3)nn2)O[C@H](CO)[C@H](O)[C@@H]1O | 50 µM (≈ 46.4 µg/mL) | 9.48 | Active |  |  |  |  | 

More lines, now with the values ahead:

solubility at 0.25 h [1] | pKd [2] | inhibition (active/not active) [3] | Stability [4] | fold change (FC) [5] | inhibition [6] | Stability [7] | Stability [8] | SMILES
200 µM (≈ 169 µg/mL) | 7.32 | Active | Stable |  |  |  |  | CC(=O)N[C@@H]1[C@@H](O)[C@@H](O)[C@@H](CO)O[C@H]1n1cc(COC(=O)C[C@H](O)C[C@H](O)CCn2c(-c3ccc(F)cc3)c(-c3ccccc3)c(C(=O)Nc3ccccc3)c2C(C)C)nn1
 |  |  |  |  | Active |  |  | CC[C@H](C)C(=O)O[C@H]1C[C@H](O)C=C2C=C[C@H](C)[C@H](CC[C@@H](O)C[C@@H](O)CC(=O)O)[C@H]21
30 µM (≈ 26.5 µg/mL) | 9.82 |  |  |  |  |  |  | CC(=O)N[C@@H]1[C@@H](O)[C@@H](O)[C@@H](CO)O[C@H]1n1cc(COC(=O)C[C@H]2C[C@@H](CCn3c(-c4ccc(F)cc4)c(-c4ccccc4)c(C(=O)Nc4ccccc4)c3C(C)C)OC(C)(C)O2)nn1
450 µM (≈ 379 µg/mL) | 6.95 | inactive |  | 4 | Active | Stable | Stable | CC(=O)N[C@@H]1[C@@H](O)[C@@H](O)[C@@H](CO)O[C@H]1n1cc(CNC(=O)C[C@H](O)C[C@H](O)CCn2c(-c3ccc(F)cc3)c(-c3ccccc3)c(C(=O)Nc3ccccc3)c2C(C)C)nn1
